According to ChEMBL document CHEMBL5705898 (Proc Natl Acad Sci U S A, 2014):

Legend:
[1] = target: Bombesin receptor subtype-3 (Homo sapiens) (UniProt P32247); experiment: Inhibition of human BB3 receptor at 10 uM relative to control
[2] = target: T1, Histone-lysine N-methyltransferase SETD7 (Homo sapiens, UniProt Q8WTS6); experiment: Inhibition of full length human SETD7 (1 to 366 residues) expressed in Escherichia coli BL21 (DE3) V2R-pRARE assessed as apparent inhibition constant using biotinylated H3 (1-25) peptide as substrate incubated for 1 hrs in presence of 3H-SAM by morrison equation; conditions: read-out: Ki(app)
T1 sequence (Q8WTS6 whole entry): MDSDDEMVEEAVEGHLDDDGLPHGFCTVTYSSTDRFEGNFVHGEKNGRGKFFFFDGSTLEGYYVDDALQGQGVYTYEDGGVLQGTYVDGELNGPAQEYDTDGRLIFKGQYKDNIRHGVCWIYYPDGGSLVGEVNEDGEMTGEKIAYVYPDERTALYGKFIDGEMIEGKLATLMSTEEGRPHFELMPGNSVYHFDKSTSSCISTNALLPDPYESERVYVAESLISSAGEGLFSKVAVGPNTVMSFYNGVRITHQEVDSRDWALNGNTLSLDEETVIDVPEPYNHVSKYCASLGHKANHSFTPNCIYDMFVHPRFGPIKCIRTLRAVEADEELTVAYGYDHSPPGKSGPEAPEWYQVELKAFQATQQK

[3] = target: Endothelin-1 receptor (Homo sapiens) (UniProt P25101); experiment: Inhibition of human ETA receptor at 10 uM relative to control
Homo sapiens [4] = organism: Homo sapiens; experiment: Inhibition of SKCa channel (unknown origin) at 10 uM relative to control
[5] = target: Human immunodeficiency virus type 1 protease (Human immunodeficiency virus 1) (UniProt Q72874); experiment: Inhibition of HIV-1 protease at 10 uM relative to control
[6] = target: Alpha-1B adrenergic receptor (Homo sapiens) (UniProt P35368); experiment: Inhibition of human alpha 1B receptor at 10 uM relative to control
[7] = target: Calcium/calmodulin-dependent protein kinase type II subunit alpha (Homo sapiens) (UniProt Q9UQM7); experiment: Inhibition of human CaMK2alpha at 10 uM relative to control
[8] = target: Oxysterols receptor LXR-beta (Homo sapiens) (UniProt P55055); experiment: Inhibition of human LXRbeta at 10 uM relative to control
[9] = target: Kappa-type opioid receptor (Homo sapiens, UniProt P41145); experiment: Inhibition of human kappa opioid receptor
Homo sapiens [10] = organism: Homo sapiens; experiment: Inhibition of human sigma receptor at 10 uM relative to control
[11] = target: Vasopressin V1a receptor (Homo sapiens) (UniProt P37288); experiment: Inhibition of human V1a at 10 uM relative to control
[12] = target: Angiotensin-converting enzyme (Homo sapiens) (UniProt P12821); experiment: Inhibition of human ACE at 10 uM relative to control
[13] = target: Acetylcholinesterase (Homo sapiens) (UniProt P22303); experiment: Inhibition of human acetylcholinesterase at 10 uM relative to control
[14] = Inhibition of SETD7 H252W mutant (unknown origin) using biotinylated H3 (1-25) peptide as substrate incubated for 1 hrs in presence of 3H-SAM by radioactivity based assay; design: species or system Homo sapiens
Summary of the method: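 Scintillation proximity assay on recombinant E. coli-expressed human SETD7(1–366) mutant forms. Read-out was incorporation of the ³H-methyl group from ³H-SAM into histone H3(1–25) peptide, with 2 µM SAM, 2 µM H3(1–25) and 2 nM enzyme. IC50 is given as the mean ± SD of triplicate runs.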

[15] = target: 5-hydroxytryptamine receptor 2B (Homo sapiens) (UniProt P41595); experiment: Inhibition of human 5-HT2B receptor at 10 uM relative to control
Chain of 5-hydroxytryptamine receptor 2B (Homo sapiens) (P41595 whole entry): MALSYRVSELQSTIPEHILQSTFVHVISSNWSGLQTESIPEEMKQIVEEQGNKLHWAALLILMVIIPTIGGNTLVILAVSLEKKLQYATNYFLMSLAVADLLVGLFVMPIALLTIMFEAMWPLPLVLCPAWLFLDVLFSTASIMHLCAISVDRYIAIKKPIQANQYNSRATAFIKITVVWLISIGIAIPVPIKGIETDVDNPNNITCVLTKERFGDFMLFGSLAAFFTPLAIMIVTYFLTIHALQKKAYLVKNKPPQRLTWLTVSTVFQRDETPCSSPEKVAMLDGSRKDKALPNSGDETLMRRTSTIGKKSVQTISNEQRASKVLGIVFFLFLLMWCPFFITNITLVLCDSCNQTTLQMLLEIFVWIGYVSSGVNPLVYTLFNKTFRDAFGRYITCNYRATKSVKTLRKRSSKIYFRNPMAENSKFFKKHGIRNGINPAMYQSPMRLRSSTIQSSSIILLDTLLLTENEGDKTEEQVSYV

[16] = target: Melatonin receptor type 1A (Homo sapiens) (UniProt P48039); experiment: Inhibition of human MT1 at 10 uM relative to control
Chain of Melatonin receptor type 1A (Homo sapiens) (P48039 whole entry): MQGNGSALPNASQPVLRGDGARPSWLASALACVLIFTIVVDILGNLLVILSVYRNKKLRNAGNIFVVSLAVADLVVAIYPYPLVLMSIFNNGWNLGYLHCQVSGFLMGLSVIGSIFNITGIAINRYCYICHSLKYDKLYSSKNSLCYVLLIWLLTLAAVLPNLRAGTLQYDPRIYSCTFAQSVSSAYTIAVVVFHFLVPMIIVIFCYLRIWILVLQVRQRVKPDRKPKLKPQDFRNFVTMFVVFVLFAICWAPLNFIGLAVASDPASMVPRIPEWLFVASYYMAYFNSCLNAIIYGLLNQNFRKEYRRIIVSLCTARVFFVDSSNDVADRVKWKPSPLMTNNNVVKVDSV

Homo sapiens [17] = organism: Homo sapiens; experiment: Inhibition of PDE6 (unknown origin) at 10 uM relative to control
[18] = target: Prostaglandin G/H synthase 1 (Homo sapiens) (UniProt P23219); experiment: Inhibition of human COX1 at 10 uM relative to control
Chain of Prostaglandin G/H synthase 1 (Homo sapiens) (P23219 whole entry): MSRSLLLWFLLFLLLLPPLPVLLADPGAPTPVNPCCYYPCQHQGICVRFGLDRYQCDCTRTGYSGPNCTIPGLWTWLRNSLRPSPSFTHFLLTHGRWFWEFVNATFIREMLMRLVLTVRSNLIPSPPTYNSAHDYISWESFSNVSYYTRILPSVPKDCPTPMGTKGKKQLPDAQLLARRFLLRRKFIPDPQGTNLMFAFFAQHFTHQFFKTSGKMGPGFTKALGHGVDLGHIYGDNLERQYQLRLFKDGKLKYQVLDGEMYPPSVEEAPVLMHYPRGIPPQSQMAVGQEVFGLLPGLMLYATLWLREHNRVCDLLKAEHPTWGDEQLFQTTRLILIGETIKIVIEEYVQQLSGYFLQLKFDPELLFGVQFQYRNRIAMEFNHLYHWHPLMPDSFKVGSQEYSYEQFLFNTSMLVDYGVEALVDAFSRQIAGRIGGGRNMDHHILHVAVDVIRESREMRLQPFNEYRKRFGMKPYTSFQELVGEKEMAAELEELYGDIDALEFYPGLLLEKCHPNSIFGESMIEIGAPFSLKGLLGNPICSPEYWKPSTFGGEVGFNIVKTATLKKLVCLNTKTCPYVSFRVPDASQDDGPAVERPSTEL

[19] = target: Platelet-activating factor receptor (Homo sapiens) (UniProt P25105); experiment: Inhibition of human PAF receptor at 10 uM relative to control
[20] = target: High affinity choline transporter 1 (Homo sapiens) (UniProt Q9GZV3); experiment: Inhibition of human choline transporter (CHT1) at 10 uM relative to control
Chain of High affinity choline transporter 1 (Homo sapiens) (Q9GZV3 whole entry): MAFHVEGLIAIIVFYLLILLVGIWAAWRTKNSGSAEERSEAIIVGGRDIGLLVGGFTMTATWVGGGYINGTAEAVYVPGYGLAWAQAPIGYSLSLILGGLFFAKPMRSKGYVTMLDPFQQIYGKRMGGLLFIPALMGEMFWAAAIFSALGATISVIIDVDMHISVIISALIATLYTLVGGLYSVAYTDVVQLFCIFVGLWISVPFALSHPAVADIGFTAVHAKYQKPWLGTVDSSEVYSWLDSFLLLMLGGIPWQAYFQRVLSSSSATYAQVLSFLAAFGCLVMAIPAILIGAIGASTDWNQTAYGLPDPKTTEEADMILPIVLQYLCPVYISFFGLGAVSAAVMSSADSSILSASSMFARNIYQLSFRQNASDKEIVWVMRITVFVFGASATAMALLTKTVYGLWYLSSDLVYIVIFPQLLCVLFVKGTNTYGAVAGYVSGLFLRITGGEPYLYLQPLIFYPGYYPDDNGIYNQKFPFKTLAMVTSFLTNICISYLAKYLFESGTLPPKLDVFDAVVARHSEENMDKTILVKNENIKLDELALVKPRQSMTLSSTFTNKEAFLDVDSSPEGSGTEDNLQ

[21] = target: Tyrosine-protein kinase ZAP-70 (Homo sapiens) (UniProt P43403); experiment: Inhibition of human ZAP70 kinase at 10 uM relative to control
[22] = target: D(1A) dopamine receptor (Homo sapiens) (UniProt P21728); experiment: Inhibition of human D1 receptor at 10 uM relative to control
[23] = target: Alpha-1A adrenergic receptor (Homo sapiens) (UniProt P35348); experiment: Inhibition of human alpha 1A receptor at 10 uM relative to control
Chain of Alpha-1A adrenergic receptor (Homo sapiens) (P35348 whole entry): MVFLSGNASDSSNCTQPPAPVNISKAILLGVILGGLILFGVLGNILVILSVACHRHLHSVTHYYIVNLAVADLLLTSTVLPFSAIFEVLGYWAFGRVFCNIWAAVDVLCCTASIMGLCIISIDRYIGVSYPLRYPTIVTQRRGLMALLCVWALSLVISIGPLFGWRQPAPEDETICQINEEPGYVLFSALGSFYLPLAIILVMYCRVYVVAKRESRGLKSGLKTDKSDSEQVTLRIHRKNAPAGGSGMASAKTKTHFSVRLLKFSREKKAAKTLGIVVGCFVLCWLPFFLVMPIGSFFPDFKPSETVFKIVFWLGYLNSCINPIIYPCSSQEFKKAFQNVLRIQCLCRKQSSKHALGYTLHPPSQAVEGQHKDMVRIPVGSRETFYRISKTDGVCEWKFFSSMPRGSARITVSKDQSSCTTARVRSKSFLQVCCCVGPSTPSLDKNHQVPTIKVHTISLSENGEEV

[24] = target: Mu-type opioid receptor (Homo sapiens) (UniProt P35372); experiment: Inhibition of human mu opioid receptor at 10 uM relative to control
[25] = target: Substance-K receptor (Homo sapiens) (UniProt P21452); experiment: Inhibition of human NK2 receptor at 10 uM relative to control
Chain of Substance-K receptor (Homo sapiens) (P21452 whole entry): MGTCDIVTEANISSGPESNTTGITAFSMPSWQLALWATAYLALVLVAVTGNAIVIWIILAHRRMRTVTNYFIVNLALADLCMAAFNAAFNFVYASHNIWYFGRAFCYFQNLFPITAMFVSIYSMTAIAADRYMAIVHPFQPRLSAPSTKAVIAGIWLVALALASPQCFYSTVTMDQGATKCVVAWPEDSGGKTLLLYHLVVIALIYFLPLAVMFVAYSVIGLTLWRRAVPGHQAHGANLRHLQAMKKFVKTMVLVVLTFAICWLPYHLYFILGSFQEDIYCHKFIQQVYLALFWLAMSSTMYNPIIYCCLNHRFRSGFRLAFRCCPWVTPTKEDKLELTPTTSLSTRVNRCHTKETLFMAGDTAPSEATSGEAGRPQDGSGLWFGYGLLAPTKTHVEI

[26] = target: xanthine oxidase (Xanthine dehydrogenase/oxidase) (Homo sapiens, UniProt P47989); experiment: Inhibition of xanthine oxidase (unknown origin) at 10 uM relative to control
[27] = target: Neuronal acetylcholine receptor; alpha4/beta2 (Homo sapiens) (UniProt P17787+P43681); experiment: Inhibition of human N neuronal alpha4 beta2 receptor at 10 uM relative to control; type: protein-complex assay
[28] = target: Muscarinic acetylcholine receptor M4 (Homo sapiens) (UniProt P08173); experiment: Inhibition of human M4 receptor at 10 uM relative to control
[29] = target: Adenosine receptor A1 (Homo sapiens) (UniProt P30542); experiment: Inhibition of human A1 receptor at 10 uM relative to control
[30] = target: Nitric oxide synthase, inducible (Homo sapiens) (UniProt P35228); experiment: Inhibition of inducible NOS (unknown origin) at 10 uM relative to control
[31] = target: Peroxisome proliferator-activated receptor gamma (Homo sapiens) (UniProt P37231); experiment: Inhibition of human PPARgamma at 10 uM relative to control
[32] = target: Vascular endothelial growth factor receptor 1 (Homo sapiens) (UniProt P17948); experiment: Inhibition of human FLT-1 kinase (VEGFR1) at 10 uM relative to control
Chain of Vascular endothelial growth factor receptor 1 (Homo sapiens) (P17948 whole entry): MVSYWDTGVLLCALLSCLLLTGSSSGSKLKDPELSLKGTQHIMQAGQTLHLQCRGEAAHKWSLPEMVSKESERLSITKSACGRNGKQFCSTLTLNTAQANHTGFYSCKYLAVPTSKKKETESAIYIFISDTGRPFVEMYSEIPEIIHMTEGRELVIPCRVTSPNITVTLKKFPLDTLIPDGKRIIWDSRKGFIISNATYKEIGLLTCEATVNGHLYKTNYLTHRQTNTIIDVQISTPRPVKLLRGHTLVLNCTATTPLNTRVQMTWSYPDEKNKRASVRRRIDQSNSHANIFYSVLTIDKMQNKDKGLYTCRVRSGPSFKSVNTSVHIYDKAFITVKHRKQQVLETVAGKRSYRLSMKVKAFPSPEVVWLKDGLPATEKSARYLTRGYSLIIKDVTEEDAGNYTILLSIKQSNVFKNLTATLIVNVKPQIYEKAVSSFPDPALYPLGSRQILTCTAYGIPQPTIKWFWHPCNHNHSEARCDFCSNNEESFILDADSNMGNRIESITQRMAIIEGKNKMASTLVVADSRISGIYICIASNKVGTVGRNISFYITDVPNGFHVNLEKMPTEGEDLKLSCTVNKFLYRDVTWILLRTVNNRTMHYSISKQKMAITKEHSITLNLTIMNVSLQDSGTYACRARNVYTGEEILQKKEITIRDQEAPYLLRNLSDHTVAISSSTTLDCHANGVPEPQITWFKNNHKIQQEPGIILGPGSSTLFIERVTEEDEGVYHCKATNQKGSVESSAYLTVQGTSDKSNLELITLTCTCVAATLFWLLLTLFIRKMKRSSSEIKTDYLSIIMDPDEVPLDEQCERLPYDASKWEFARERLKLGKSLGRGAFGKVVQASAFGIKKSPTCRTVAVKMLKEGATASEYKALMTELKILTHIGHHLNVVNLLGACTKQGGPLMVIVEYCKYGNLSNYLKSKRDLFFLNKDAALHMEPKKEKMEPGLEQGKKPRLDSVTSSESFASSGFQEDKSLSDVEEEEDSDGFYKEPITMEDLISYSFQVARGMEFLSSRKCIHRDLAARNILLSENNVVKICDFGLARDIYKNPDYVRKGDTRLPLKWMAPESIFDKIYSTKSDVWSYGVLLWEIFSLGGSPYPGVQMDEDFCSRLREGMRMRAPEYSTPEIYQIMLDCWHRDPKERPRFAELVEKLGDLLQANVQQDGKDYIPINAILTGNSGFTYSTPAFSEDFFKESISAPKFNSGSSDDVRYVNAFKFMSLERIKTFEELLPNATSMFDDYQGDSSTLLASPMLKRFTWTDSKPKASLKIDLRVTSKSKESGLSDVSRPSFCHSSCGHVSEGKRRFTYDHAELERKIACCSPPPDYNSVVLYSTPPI

[33] = target: Matrix metalloproteinase-9 (Homo sapiens) (UniProt P14780); experiment: Inhibition of human MMP-9 at 10 uM relative to control
Chain of Matrix metalloproteinase-9 (Homo sapiens) (P14780 whole entry): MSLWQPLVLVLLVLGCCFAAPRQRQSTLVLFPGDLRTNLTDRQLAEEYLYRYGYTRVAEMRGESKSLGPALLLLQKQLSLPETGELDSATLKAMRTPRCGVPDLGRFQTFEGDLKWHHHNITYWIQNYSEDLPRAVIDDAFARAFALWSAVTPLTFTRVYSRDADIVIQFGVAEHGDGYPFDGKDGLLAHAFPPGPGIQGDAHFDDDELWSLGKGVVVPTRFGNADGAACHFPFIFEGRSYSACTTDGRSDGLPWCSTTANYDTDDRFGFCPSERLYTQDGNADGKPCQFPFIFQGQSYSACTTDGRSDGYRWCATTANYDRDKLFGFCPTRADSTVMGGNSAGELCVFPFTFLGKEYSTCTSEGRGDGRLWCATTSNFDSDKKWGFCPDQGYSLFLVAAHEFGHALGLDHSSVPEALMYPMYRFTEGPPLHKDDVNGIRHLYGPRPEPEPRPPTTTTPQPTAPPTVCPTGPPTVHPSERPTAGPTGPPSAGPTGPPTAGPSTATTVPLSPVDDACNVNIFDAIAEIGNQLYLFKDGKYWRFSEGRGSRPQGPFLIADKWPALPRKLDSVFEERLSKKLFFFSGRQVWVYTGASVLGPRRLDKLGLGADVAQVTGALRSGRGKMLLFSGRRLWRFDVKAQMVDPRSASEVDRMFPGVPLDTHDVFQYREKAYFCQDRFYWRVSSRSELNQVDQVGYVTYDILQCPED

[34] = target: Glutamate [NMDA] receptor (Homo sapiens) (UniProt Q05586+Q12879+Q13224+O15399+O60391+Q14957+Q8TCU5); experiment: Inhibition of NMDA receptor (unknown origin) at 10 uM relative to control; type: protein-complex assay
Homo sapiens [35] = organism: Homo sapiens; experiment: Inhibition of Ca2+ channel L, dihydropyridine site (unknown origin) at 10 uM relative to control

Compound: O=C([C@@H](Cc1cccc(C(F)(F)F)c1)NS(=O)(=O)c1cc(F)c2c(c1)CCNC2)N1CCCC1
- inhibition [1]: 61%
- Ki [2]: 0.00033 µM
- inhibition [3]: 10%
- inhibition (Homo sapiens [4]): 5%
- inhibition [5]: -4%
- inhibition [6]: 29%
- inhibition [7]: 6%
- inhibition [8]: 5%
- IC50 [9]: 3.8 µM
- inhibition (Homo sapiens [10]): 49%
- inhibition [11]: 8%
- inhibition [12]: -4%
- inhibition [13]: 0%
- IC50 [14]: 2.63 µM
- inhibition [15]: 1%
- inhibition [16]: 7%
- inhibition (Homo sapiens [17]): 11%
- inhibition [18]: 4%
- inhibition [19]: 6%
- inhibition [20]: 9%
- inhibition [21]: 13%
- inhibition [22]: 0%
- inhibition [23]: -3%
- inhibition [24]: 47%
- inhibition [25]: 28%
- inhibition at 10 µM [26]: 4%
- inhibition [27]: -4%
- inhibition [28]: 19%
- inhibition [29]: -10%
- inhibition [30]: -7%
- inhibition [31]: 7%
- inhibition [32]: 1%
- inhibition [33]: -9%
- inhibition [34]: -8%
- inhibition (Homo sapiens [35]): -10%
